Published values of several laboratories.
Lines come from different studies, so protocols differ.
Target: 3-phosphoinositide-dependent protein kinase 1 (PDPK1, Homo sapiens, UniProt O15530)
Sequence (O15530 1-556, as in one of the studies): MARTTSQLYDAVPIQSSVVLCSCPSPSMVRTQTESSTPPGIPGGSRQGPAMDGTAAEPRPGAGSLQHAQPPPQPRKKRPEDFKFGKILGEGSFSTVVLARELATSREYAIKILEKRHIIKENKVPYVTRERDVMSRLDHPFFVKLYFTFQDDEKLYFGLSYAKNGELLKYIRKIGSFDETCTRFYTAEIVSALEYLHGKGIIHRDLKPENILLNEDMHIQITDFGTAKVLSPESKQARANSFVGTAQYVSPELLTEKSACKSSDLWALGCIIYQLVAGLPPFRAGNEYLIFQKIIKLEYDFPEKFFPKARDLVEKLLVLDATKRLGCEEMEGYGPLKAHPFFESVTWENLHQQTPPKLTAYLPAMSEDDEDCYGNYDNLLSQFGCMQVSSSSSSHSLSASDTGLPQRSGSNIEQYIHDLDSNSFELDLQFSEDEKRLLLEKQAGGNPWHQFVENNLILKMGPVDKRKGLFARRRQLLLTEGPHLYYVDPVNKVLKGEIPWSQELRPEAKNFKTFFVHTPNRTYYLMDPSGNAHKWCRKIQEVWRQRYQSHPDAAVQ

CNC(=O)c1ccc(Nc2ncc(C(F)(F)F)c(NCc3nccnc3N(C)S(C)(=O)=O)n2)cc1  remaining binding (cell-free assay, competition with immobilised ligand; 0.1 µM): 81%
COc1cc(/C=C/C(=O)CC(=O)/C=C/c2ccc(O)c(OC)c2)ccc1O  activity vs control (enzyme activity, inhibitor; 1 µM): 90%
O=Nc1c(-c2c(O)[nH]c3ccccc23)[nH]c2ccccc12  remaining signal (cell-free assay; 0.5 µM): 93%
CC(C)CC(=O)N1CCc2nc(-c3ccc(Br)cc3)nc(N(C)Cc3ccccc3)c2C1  remaining binding (cell-free assay, competition with immobilised ligand; 0.1 µM): 100%
O=C1NC(=O)c2cc(Nc3ccc(F)cc3)c(Nc3ccc(F)cc3)cc21  remaining signal (cell-free assay; 0.5 µM): 102%
CS(=O)(=O)N1CCCC(NC(=O)[C@H](CCC2CCCCC2)NC(=O)c2ccc(CNc3ncnc4c3nnn4-c3ccccc3)cc2)C1 (stereo partly shown)  remaining binding (cell-free assay, competition with immobilised ligand; 0.1 µM): 99%
Cn1c(=O)n(-c2ccc(C(C)(C)C#N)cc2)c2c3cc(-c4cnc5ccccc5c4)ccc3ncc21  remaining activity (enzyme activity, inhibitor; 10 µM): 98%
Cc1nc(N2CC[C@@H](O)C2)ncc1-c1cc(C(F)(F)F)cc2[nH]ncc12  remaining binding (binding, competition with immobilised ligand; 1 µM): 100%
Nc1nc(NC2CCCCC2)sc1C(=O)c1ccccc1  remaining activity (enzyme activity, inhibitor; 10 µM): 106%
O=C(N[C@H]1CCCCC/C=C\C2C[C@@]2(C(=O)O)NC(=O)[C@@H]2C[C@@H](Oc3ccncc3)CN2C1=O)OC1CCCC1 (stereo partly shown)  remaining binding (binding, competition with immobilised ligand; 1 µM): 92%
C#Cc1cccc(Nc2ncnc3cc(OCCOC)c(OCCOC)cc23)c1  remaining signal (cell-free assay; 0.5 µM): 83.8%
O=C(Nc1cnn(-c2csc(C(=O)NC3COC3)c2)c1)Nc1c(F)cccc1Cl  remaining activity (enzyme activity, inhibitor; 5 µM): 99.6%
COc1cccc(CNC(=O)c2nc3scc(COCc4ccc(C(=O)O)cc4)c3c(=O)[nH]2)c1  remaining binding (cell-free assay, competition with immobilised ligand; 1 µM): 87.8%
Cc1cc(NC(=O)c2cccc3cc(-c4cccc5[nH]nc(N)c45)ccc23)ccc1F  activity vs control (enzyme activity, inhibitor; 0.1 µM): 101%
CNC(=O)c1cc(Oc2ccc(NC(=O)Nc3ccc(Cl)c(C(F)(F)F)c3)cc2)ccn1  remaining binding (cell-free assay, competition with immobilised ligand; 0.1 µM): 100%
CCN(CC)c1ccc(C2=NNC(=O)CC2C)cc1[N+](=O)[O-] (stereo not shown)  remaining activity (enzyme activity, inhibitor; 10 µM): 116%
O=C1Nc2ccc(Cl)cc2C1=Cc1cc(Cl)c(O)c(Cl)c1  remaining signal (cell-free assay; 0.5 µM): 103%
COc1cc(Nc2cnc(C#N)c(O[C@H](C)CN(C)C)n2)ncc1-c1cnn(C)c1  remaining activity (enzyme activity, inhibitor, radiometric; 1 µM): 76%
O=C(O)[C@@H]1[C@@H](Cn2nnc3ccccc3c2=O)CC[C@H]1C(=O)c1ccc(OCCC2CCOCC2)cc1  remaining binding (cell-free assay, competition with immobilised ligand; 1 µM): 80%
CC(C)(C)c1nc2c(s1)c1nc(N)ncc1c1ccc(NS(=O)(=O)c3c(F)cccc3F)c(F)c12  remaining activity (enzyme activity, inhibitor, radiometric; 1 µM): 82%
Cc1ccc(NC(=O)c2ccc(C)c(C(F)(F)F)c2)cc1C#Cc1nn(C2CCC(O)CC2)c2ncnc(N)c12 (stereo not shown)  remaining signal (cell-free assay; 10 µM): 113%
N#CCCc1ccc2c(c1)-c1[nH]c3ccc([N+](=O)[O-])cc3c1CC(=O)N2  remaining signal (cell-free assay; 0.5 µM): 79.8%
FC(F)c1nc2ccccc2n1-c1nc(N2CCOCC2)nc(N2CCOCC2)n1  remaining activity (enzyme activity, inhibitor; 10 µM): 92%
Cc1c(NC(=O)c2cc(C(N)=O)nc3cc(F)ccc23)c(C(F)(F)F)nn1Cc1ccc(C(C)(C)C)cc1  remaining binding (cell-free assay, competition with immobilised ligand; 1 µM): 94%
CN(C)C1CCN(CC#Cc2nn(C3CCCC3)c3nc(NCc4ccccc4)ncc23)C1 (stereo not shown)  inhibition (enzyme activity, inhibitor, FRET; 1 µM): 4%
